Measurements gathered from unrelated publications.
STK38: Serine/threonine-protein kinase 38 (STK38, Homo sapiens, UniProt Q15208)
Nos2: Nitric oxide synthase, inducible (Nos2, Mus musculus, UniProt P29477)

Compound | target | read-out | action | technique | concentration | measurement | value
Nc1ncc(-c2nc(N3CCOCC3)nc(N3CCOCC3)n2)c(C(F)F)n1 | Proto-oncogene tyrosine-protein kinase receptor Ret (RET, Homo sapiens, UniProt P07949, M918T) | binding |  | competition with immobilised ligand | 10 µM | remaining binding | 78%
COc1ncccc1-c1cnn2ccc(N3CCN(C(=O)OC(C)C)CC3)nc12 | STK38 | binding |  | competition with immobilised ligand | 1 µM | remaining binding | 84%
Cc1nn(C)cc1-c1nc2c(N3CCN(Cc4ccc(Cl)cc4)CC3)c(Cl)cnc2[nH]1 | STK38 | binding |  | competition with immobilised ligand | 1 µM | remaining binding | 86%
Cc1sc2c(c1C)C(c1ccc(Cl)cc1)=N[C@@H](CC(=O)OC(C)(C)C)c1nnc(C)n1-2 | Stimulator of interferon genes protein (STING1, Homo sapiens, UniProt Q86WV6, H232R) | thermal stability |  | DSF | 50 µM | ΔTm | -0.5 °C
c1ccc(C(NCCNC(c2ccccc2)c2ccccc2)c2ccccc2)cc1 | Nos2 | enzyme activity | inhibitor |  | 10 µM | inhibition | 3%
C#Cc1n[nH]c2c(-c3cn(C(C)c4ccccn4)c(=O)[nH]c3=O)cc(F)cc12 (centres unmarked) | Proto-oncogene tyrosine-protein kinase receptor Ret (RET, Homo sapiens, UniProt P07949, V804L) | enzyme activity | inhibitor |  | 1 µM | inhibition | 4.9%
C[C@H](C(=O)N[C@H]1COc2ccccc2[C@@H]1S(C)(=O)=O)c1ccc(F)cc1 | Nos2 | enzyme activity | inhibitor |  | 10 µM | inhibition | 3%
COc1cc(Nc2ncc(F)c(Nc3ccc4c(n3)NC(=O)C(C)(C)O4)n2)cc(OC)c1OC | Citron Rho-interacting kinase (CIT, Homo sapiens, UniProt O14578) | binding |  |  | 10 µM | inhibition | 99%
